According to ChEMBL document CHEMBL1123947, “Design, structure-activity, and molecular modeling studies of potent renin inhibitory peptides having N-terminal Nin-For-Trp (Ftr): angiotensinogen congeners modified by P1-P1' Phe-Phe, Sta, Leu psi[CH(OH)CH2]Val or leu psi[CH2NH]Val substitutions” (J Med Chem, 1988):
Numbered stars: 1 amine (or outer) side, 2 acyl side, 3 side chain; on linkers, the order of the positions; unused ones are H or OH. Square brackets hold non-standard residues; d marks the D form. Peptide text beside a SMILES is read from it. * marks the point of attachment. ξ: configuration not given here. Sta(3ξ) = CC(C)C[C@H](N[*:1])C(O)CC(=O)[*:2]; X4 = CC(C)C[C@H](N*)C(O)C[C@H](C(N)=O)C(C)C; X5 = CC(C)C[C@@H](CN[C@H](C(N)=O)C(C)C)N*; X1 = CC(C)CC(N[*:1])C(O)CC(=O)[*:2]; X3 = CC(C)CC(N[*:1])C(O)C(=O)[*:2]; Ile(3ξ) = CCC(C)[C@H](N)C(=O)O; X2 = CC(C)CC(N*)C(O)CC(N)=O; Cbz = O=C(OCc1ccccc1)*; Boc = CC(C)(C)OC(=O)*; For = O=C*

Assays:
[1] = target: Renin (Sus scrofa); assay: In vitro inhibitory activity towards porcine kidney renin
[2] = target: T1, Renin (Homo sapiens, UniProt P00797); assay: In vitro inhibitory activity against human plasma renin; assay type: cell-free
T1 sequence (P00797 whole entry): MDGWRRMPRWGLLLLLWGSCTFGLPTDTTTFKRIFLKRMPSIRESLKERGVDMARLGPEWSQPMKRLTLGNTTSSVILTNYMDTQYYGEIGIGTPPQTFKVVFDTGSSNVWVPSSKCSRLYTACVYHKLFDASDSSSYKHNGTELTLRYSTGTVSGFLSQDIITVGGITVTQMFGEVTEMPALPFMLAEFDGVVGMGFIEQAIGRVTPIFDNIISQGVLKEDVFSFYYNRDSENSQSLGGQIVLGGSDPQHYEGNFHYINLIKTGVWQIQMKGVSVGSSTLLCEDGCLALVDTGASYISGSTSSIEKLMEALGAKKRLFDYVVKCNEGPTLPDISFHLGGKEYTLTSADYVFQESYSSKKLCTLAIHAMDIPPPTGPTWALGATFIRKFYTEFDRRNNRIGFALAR
In short: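 Reconstituted lyophilized human plasma with 0.1% EDTA, plus PMSF and maleate buffer (pH 6.0). Inhibitor added in 1.0% Tween 80/water vehicle. Angiotensin I generated for 90 min at 37 °C and measured by RIA.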

## CC(C)CC(NC(=O)[C@@H](N)Cc1cnc[nH]1)C(O)CC(=O)N[C@@H](CC(C)C)C(=O)N[C@@H](Cc1ccccc1)C(N)=O (some centres undefined)
[1]
  IC50: 370000 nM

## CC[C@H](C)[C@H](NC(=O)[C@@H](C[C@H](O)[C@H](CC(C)C)NC(=O)[C@H](Cc1c[nH]cn1)N(C)C(=O)[C@H](Cc1ccccc1)NC(=O)[C@@H]1CCCN1C(=O)OC(C)(C)C)C(C)C)C(=O)NCc1ccccn1
[2]
  IC50: 0.11 nM

## CC(=O)N[C@H](Cc1c[nH]c2ccccc12)C(=O)N1CCC[C@H]1C(=O)N[C@@H](Cc1ccccc1)C(=O)N[C@@H](Cc1c[nH]cn1)C(=O)N[C@@H](Cc1ccccc1)C(=O)N[C@@H](Cc1ccccc1)C(=O)N[C@H](C(=O)N[C@@H](Cc1cn(C=O)c2ccccc12)C(N)=O)C(C)C
[2]
  IC50: 5000 nM

## CC(=O)N[C@@H](Cc1cn(C=O)c2ccccc12)C(=O)N1CCC[C@H]1C(=O)N[C@@H](Cc1ccccc1)C(=O)N[C@@H](Cc1cnc[nH]1)C(=O)N[C@@H](Cc1ccccc1)C(=O)N[C@@H](Cc1ccccc1)C(=O)N[C@H](C(=O)N[C@@H](Cc1cn(C=O)c2ccccc12)C(N)=O)C(C)C
[2]
  IC50: 500 nM

## CC[C@H](C)[C@H](NC(=O)CC(O)[C@H](CC(C)C)NC(=O)[C@H](Cc1c[nH]cn1)NC(=O)[C@H](Cc1ccccc1)NC(=O)[C@@H]1CCCN1C(=O)[C@@H](Cc1cn(C=O)c2ccccc12)NC(C)=O)C(N)=O (some centres undefined)
[2]
  IC50: 14 nM

## CC[C@H](C)[C@H](NC(=O)[C@@H](NC[C@H](CC(C)C)NC(=O)[C@H](Cc1c[nH]cn1)NC(=O)[C@H](Cc1ccccc1)NC(=O)[C@@H]1CCCN1C(=O)[C@H](Cc1c[nH]cn1)NC(=O)[C@@H]1CCCN1)C(C)C)C(=O)N[C@@H](Cc1c[nH]cn1)C(=O)N[C@@H](CCCCN)C(=O)O
[2]
  IC50: 10 nM

## CC[C@H](C)[C@H](NC(=O)CC(O)[C@H](CC(C)C)NC(=O)[C@H](Cc1cnc[nH]1)NC(=O)[C@H](Cc1ccccc1)NC(=O)[C@@H]1CCCN1C(=O)[C@H](Cc1cn(C=O)c2ccccc12)NC(C)=O)C(N)=O (some centres undefined)
[2]
  IC50: 0.1 nM

## CC(=O)N[C@H](Cc1c[nH]cn1)C(=O)N1CCC[C@H]1C(=O)N[C@@H](Cc1ccccc1)C(=O)N[C@@H](Cc1ccccc1)C(=O)N[C@H](C(=O)N[C@@H](Cc1cn(C=O)c2ccccc12)C(N)=O)C(C)C
[2]
  IC50: ~100000 nM

## CC(=O)N[C@H](Cc1cn(C=O)c2ccccc12)C(=O)N1CCC[C@H]1C(=O)N[C@@H](Cc1ccccc1)C(=O)N[C@@H](Cc1cnc[nH]1)C(=O)N[C@@H](Cc1ccccc1)C(=O)N[C@@H](Cc1ccccc1)C(=O)N[C@H](C(=O)N[C@@H](Cc1cn(C=O)c2ccccc12)C(N)=O)C(C)C
[2]
  IC50: > 100000 nM

## CC(=O)N[C@@H](Cc1c[nH]cn1)C(=O)N[C@@H](Cc1ccccc1)C(=O)N[C@@H](Cc1cn(C=O)c2ccccc12)C(=O)N[C@@H](Cc1ccccc1)C(=O)N[C@@H](Cc1ccccc1)C(=O)N[C@H](C(=O)N[C@@H](Cc1cn(C=O)c2ccccc12)C(N)=O)C(C)C (Ac-HFW(For)FFVW(For)-NH2)
[2]
  IC50: > 100000 nM

## CC(=O)N[C@@H](Cc1cnc[nH]1)C(=O)N1CCC[C@H]1C(=O)N[C@@H](Cc1ccccc1)C(=O)N[C@@H](Cc1cnc[nH]1)C(=O)N[C@@H](Cc1ccccc1)C(=O)N[C@@H](Cc1ccccc1)C(=O)N[C@H](C(=O)N[C@@H](Cc1cn(C=O)c2ccccc12)C(N)=O)C(C)C (Ac-HPFHFFVW(For)-NH2)
[2]
  IC50: 8300 nM

## CC[C@H](C)[C@H](NC(=O)CC(O)[C@H](CC(C)C)NC(=O)[C@H](Cc1cnc[nH]1)NC(=O)[C@H](Cc1ccccc1)NC(=O)[C@@H]1CCCN1C(=O)[C@H](Cc1cnc[nH]1)NC(C)=O)C(N)=O (some centres undefined) (Ac-HPFH[Sta(3ξ)]I-NH2)
[2]
  IC50: 6.8 nM

## CC(=O)N[C@@H](Cc1cn(C=O)c2ccccc12)C(=O)NCC(=O)N[C@@H](Cc1ccccc1)C(=O)N[C@@H](Cc1cnc[nH]1)C(=O)N[C@@H](Cc1ccccc1)C(=O)N[C@@H](Cc1ccccc1)C(=O)N[C@H](C(=O)N[C@@H](Cc1cn(C=O)c2ccccc12)C(N)=O)C(C)C (Ac-W(For)GFHFFVW(For)-NH2)
[2]
  IC50: > 100000 nM

## CC(=O)N[C@@H](Cc1cn(C=O)c2ccccc12)C(=O)N1CCC[C@H]1C(=O)N[C@@H](Cc1ccccc1)C(=O)N[C@@H](Cc1cnc[nH]1)C(=O)NC(CC(C)C)C(O)CC(N)=O (some centres undefined) (Ac-W(For)PFH-X2)
[2]
  IC50: 3.8 nM

## CC(=O)N[C@@H](Cc1cn(C=O)c2ccccc12)C(=O)N1CCC[C@H]1C(=O)N[C@@H](Cc1ccccc1)C(=O)N[C@@H](Cc1c[nH]cn1)C(=O)N[C@@H](CC(C)C)C(O)C[C@H](C(N)=O)C(C)C (some centres undefined) (Ac-W(For)PFH-X4)
[2]
  IC50: 0.31 nM

## CC(=O)N[C@@H](Cc1cn(C=O)c2ccccc12)C(=O)N1CCC[C@H]1C(=O)N[C@@H](Cc1ccccc1)C(=O)N[C@@H](Cc1c[nH]cn1)C(=O)N[C@H](CN[C@H](C(N)=O)C(C)C)CC(C)C (Ac-W(For)PFH-X5)
[2]
  IC50: 21 nM

## CC(=O)N[C@@H](Cc1cn(C=O)c2ccccc12)C(=O)N1CCC[C@H]1C(=O)N[C@@H](Cc1ccccc1)C(=O)N[C@@H](Cc1c[nH]cn1)C(=O)N[C@@H](Cc1ccccc1)C(=O)N[C@@H](Cc1ccccc1)C(N)=O (Ac-W(For)PFHFF-NH2)
[2]
  IC50: > 100000 nM

## CC(=O)N[C@@H](Cc1cn(C=O)c2ccccc12)C(=O)N1CCC[C@H]1C(=O)N[C@@H](Cc1ccccc1)C(=O)N[C@@H](Cc1cnc[nH]1)C(=O)N[C@@H](Cc1ccccc1)C(=O)N[C@@H](Cc1ccccc1)C(=O)N[C@H](C(N)=O)C(C)C (Ac-W(For)PFHFFV-NH2)
[2]
  IC50: 2100 nM

## CC(=O)N[C@@H](Cc1cn(C=O)c2ccccc12)C(=O)N1CCC[C@H]1C(=O)N[C@@H](Cc1ccccc1)C(=O)N[C@@H](Cc1c[nH]cn1)C(=O)NC(CC(C)C)C(O)CC(=O)N[C@H](C(N)=O)C(C)C (some centres undefined) (Ac-W(For)PFH[X1]V-NH2)
[2]
  IC50: 0.53 nM

## CC(=O)N[C@@H](Cc1cn(C=O)c2ccccc12)C(=O)N1CCC[C@H]1C(=O)N[C@@H](Cc1ccccc1)C(=O)N[C@@H](Cc1cnc[nH]1)C(=O)NC(CC(C)C)C(O)CC(=O)N[C@H](C(=O)N[C@@H](Cc1cn(C=O)c2ccccc12)C(N)=O)C(C)C (some centres undefined) (Ac-W(For)PFH[X1]VW(For)-NH2)
[2]
  IC50: 0.38 nM

## CC[C@H](C)[C@H](NC(=O)CC(O)[C@H](CC(C)C)NC(=O)[C@H](Cc1c[nH]cn1)NC(=O)[C@H](Cc1ccccc1)NC(=O)[C@@H]1CCCN1C(=O)[C@H](Cc1c[nH]c2ccccc12)NC(C)=O)C(N)=O (some centres undefined) (Ac-WPFH[Sta(3ξ)]I-NH2)
[2]
  IC50: 1.6 nM

## CC[C@H](C)[C@H](NC(=O)C(O)C(CC(C)C)NC(=O)[C@H](Cc1c[nH]cn1)NC(=O)[C@H](Cc1ccccc1)NC(=O)[C@@H]1CCCN1C(=O)[C@H](CCCN=C(N)N)NC(=O)[C@H](CCCN=C(N)N)NC(=O)OCc1ccccc1)C(=O)N[C@@H](Cc1c[nH]cn1)C(=O)N[C@@H](CCCCNC(=O)OC(C)(C)C)C(=O)OC (some centres undefined) (Cbz-RRPFH[X3]IHK(Boc)-OMe)
[2]
  IC50: 1 nM

## CCC(C)[C@H](NC(=O)CC(O)C(CC(C)C)NC(=O)[C@H](Cc1c[nH]cn1)NC(=O)[C@H](Cc1ccccc1)NC(=O)[C@@H]1CCCN1C=O)C(N)=O (some centres undefined) (For-PFH[X1][Ile(3ξ)]-NH2)
[2]
  IC50: 31 nM

## CC(C)CC(NC(=O)[C@H](Cc1c[nH]cn1)NC(=O)[C@H](Cc1ccccc1)NC(=O)[C@@H]1CCCN1)C(O)CC(=O)N[C@@H](CC(C)C)C(=O)N[C@@H](Cc1ccccc1)C(N)=O (some centres undefined) (H-PFH[X1]LF-NH2)
[1]
  IC50: 200 nM
